According to ChEMBL document CHEMBL3352384, “Synthesis and biological activity of new salicylanilide N,N-disubstituted carbamates and thiocarbamates” (Bioorg Med Chem, 2014):
In brackets after ≈: the same amount, converted by molar mass.

How the values were obtained:
Mycobacterium avium [1] = experiment: Antimycobacterial activity against Isoniazid, rifampicin, ofloxacin and ethambutol-resistant Mycobacterium avium 330/88 assessed as complete growth inhibition after 21 days; assay type: functional; settings: 330/88, 504 h
Procedure, shortened: (§1)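 M. tuberculosis 331/88 (H37Rv) inoculum diluted 10-3, M. avium 330/88 diluted 10-5. MIC is the lowest concentration giving complete growth inhibition. Isoniazid and p-aminosalicylic acid as references. Quadruplicate, repeated twice.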

Mycobacterium kansasii [2] = experiment: Antimycobacterial activity against Mycobacterium kansasii 235/80 assessed as complete growth inhibition after 7 days; assay type: functional; settings: 235/80, 168 h
Procedure, shortened: (§2)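 Dilutions of M. kansasii inoculum were 10-4 for strain 235/80 and 10-5 for clinical isolate 6509/96. MIC was the lowest concentration giving complete growth inhibition, run in quadruplicate and repeated twice.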

Mycobacterium kansasii [3] = experiment: Antimycobacterial activity against Mycobacterium kansasii 235/80 assessed as complete growth inhibition after 14 days; assay type: functional; settings: 235/80, 336 h; procedure, shortened: as §2
Mycobacterium kansasii [4] = experiment: Antimycobacterial activity against Mycobacterium kansasii 235/80 assessed as complete growth inhibition after 21 days; assay type: functional; settings: 235/80, 504 h; procedure, shortened: as §2
Mycobacterium kansasii [5] = experiment: Antimycobacterial activity against clinical isolate Mycobacterium kansasii 6509/96 assessed as complete growth inhibition after 7 days; assay type: functional; settings: 6509/96, 168 h; procedure, shortened: as §2
Mycobacterium kansasii [6] = experiment: Antimycobacterial activity against clinical isolate Mycobacterium kansasii 6509/96 assessed as complete growth inhibition after 14 days; assay type: functional; settings: 6509/96, 336 h; procedure, shortened: as §2
Mycobacterium kansasii [7] = experiment: Antimycobacterial activity against clinical isolate Mycobacterium kansasii 6509/96 assessed as complete growth inhibition after 21 days; assay type: functional; settings: 6509/96, 504 h; procedure, shortened: as §2
[8] = Inhibition of Mycobacterium tuberculosis H37Rv isocitrate lyase assessed as glyoxylate phenyl hydrazone formation at 10 uM
HepG2 = experiment: Cytotoxicity against human HepG2 cells assessed as reduction in cell viability after 24 hrs by MTS assay; assay type: cell-based; settings: HepG2, 24 h
Procedure, shortened: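 HepG2 hepatocellular carcinoma cells (passage 3–4) were grown in Eagle's MEM with 10% FBS, 1% L-glutamine and non-essential amino acids. Compounds were added from DMSO at eight concentrations in triplicate, with 10% DMSO as the 0% viability control. Viability was read by tetrazolium salt reduction (CellTiter 96 AQueous One). IC50 is the concentration reducing viability to 50% of control.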

[9] = Selectivity index, ratio of IC50 for human HepG2 cells to MIC for atypical mycobacteria
Procedure, shortened: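 Selectivity index = HepG2 IC50 / MIC. HepG2 cells (passage 3–4) grown in Eagle's MEM with 10% FBS, L-glutamine and non-essential amino acids. Compounds added from DMSO, eight concentrations in triplicate, tetrazolium-reduction colorimetric read-out. IC50 is the concentration reducing viability to 50% of control; 10% DMSO as 0% viability.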

[10] = Selectivity index, ratio of IC50 for human HepG2 cells to MIC for Trichophyton mentagrophytes 445
[11] = Selectivity index, ratio of IC50 for human HepG2 cells to MIC for Mycobacterium tuberculosis H37Rv; assay type: toxicity, cell-based; settings: read-out: Selectivity Index
Procedure, shortened: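 Selectivity index = HepG2 IC50 / MIC. HepG2 cells (passage 3–4) grown in Eagle's MEM with 10% FBS, L-glutamine and non-essential amino acids. Compounds added from DMSO, eight concentrations in triplicate, tetrazolium-reduction colorimetric read-out.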

[12] = test system: Mycobacterium tuberculosis; experiment: Antimycobacterial activity against Mycobacterium tuberculosis H37Rv 331/88 assessed as complete growth inhibition after 14 days; assay type: functional; settings: H37Rv 331/88, 336 h; procedure, shortened: as §1
[13] = test system: Mycobacterium tuberculosis; experiment: Antimycobacterial activity against Mycobacterium tuberculosis H37Rv 331/88 assessed as complete growth inhibition after 21 days; assay type: functional; settings: H37Rv 331/88, 504 h; procedure, shortened: as §1
Mycobacterium avium [14] = experiment: Antimycobacterial activity against Isoniazid, rifampicin, ofloxacin and ethambutol-resistant Mycobacterium avium 330/88 assessed as complete growth inhibition after 14 days; assay type: functional; settings: 330/88, 336 h; procedure, shortened: as §1

SMILES | MIC (Mycobacterium avium [1]) [µM] | MIC (Mycobacterium kansasii [2]) [µM] | MIC (Mycobacterium kansasii [3]) [µM] | MIC (Mycobacterium kansasii [4]) [µM] | MIC (Mycobacterium kansasii [5]) [µM] | MIC (Mycobacterium kansasii [6]) [µM] | MIC (Mycobacterium kansasii [7]) [µM] | inhibition [8] [%] | IC50 (HepG2) [µM] | Selectivity Index [9] | Selectivity Index [10] | selectivity ratio [11] | MIC [12] [µM] | MIC [13] [µM] | MIC (Mycobacterium avium [14]) [µM]
O=C(Nc1ccc(Cl)cc1)c1cc(Cl)ccc1O | 16 (≈ 4.51 µg/mL) | 4 (≈ 1.13 µg/mL) | 8 (≈ 2.26 µg/mL) | 8 (≈ 2.26 µg/mL) | 4 (≈ 1.13 µg/mL) | 8 (≈ 2.26 µg/mL) | 8 (≈ 2.26 µg/mL) | 13 | 21.7 | 1.4 | 11.1 | 5.4 | 4 (≈ 1.13 µg/mL) | 4 (≈ 1.13 µg/mL) | 8 (≈ 2.26 µg/mL)
CN(C)C(=O)Oc1ccc(Cl)cc1C(=O)Nc1ccc(Br)cc1 | 62.5 (≈ 24.9 µg/mL) | 62.5 (≈ 24.9 µg/mL) | 125 (≈ 49.7 µg/mL) | 125 (≈ 49.7 µg/mL) | 62.5 (≈ 24.9 µg/mL) | 62.5 (≈ 24.9 µg/mL) | 62.5 (≈ 24.9 µg/mL) | 9 | 342 | <=5.5 |  | 21.4 | 16 (≈ 6.36 µg/mL) | 16 (≈ 6.36 µg/mL) | 62.5 (≈ 24.9 µg/mL)
Nc1ccc(C(=O)O)c(O)c1 [AMINOSALICYLIC ACID] | 125 (≈ 19.1 µg/mL) | 125 (≈ 19.1 µg/mL) | 1000 (≈ 153 µg/mL) | > 1000 | 32 (≈ 4.9 µg/mL) | 125 (≈ 19.1 µg/mL) | 500 (≈ 76.6 µg/mL) | 10 | 2240 | <2.2 |  | 35.8 | 62.5 (≈ 9.57 µg/mL) | 62.5 (≈ 9.57 µg/mL) | 32 (≈ 4.9 µg/mL)
O=C(O)CC[N+](=O)[O-] | > 1000 | > 1000 | > 1000 | > 1000 | > 1000 | > 1000 | > 1000 | 25 | 692 | <0.7 |  | < 0.7 |  | > 1000 | > 1000
CN(C(=O)Oc1ccccc1C(=O)Nc1ccccc1)c1ccccc1 | > 1000 | 250 (≈ 86.6 µg/mL) | 500 (≈ 173 µg/mL) | 500 (≈ 173 µg/mL) | 250 (≈ 86.6 µg/mL) | 500 (≈ 173 µg/mL) | 1000 (≈ 346 µg/mL) | 3 | 280 | <=1.1 |  | 1.1 | 250 (≈ 86.6 µg/mL) | 250 (≈ 86.6 µg/mL) | > 1000
CN(C)C(=S)Oc1ccccc1C(=O)Nc1ccccc1 | > 1000 | > 1000 | > 1000 | > 1000 | > 1000 | > 1000 | > 1000 | 6 | > 500 |  |  |  | > 1000 | > 1000 | > 1000
O=C(Nc1ccccc1)c1ccccc1O [SALICYLANILIDE] | 250 (≈ 53.3 µg/mL) | 125 (≈ 26.7 µg/mL) | 250 (≈ 53.3 µg/mL) | 250 (≈ 53.3 µg/mL) | 125 (≈ 26.7 µg/mL) | 250 (≈ 53.3 µg/mL) | 250 (≈ 53.3 µg/mL) | 9 | 89.8 | 0.36 |  | 0.7 | 32 (≈ 6.82 µg/mL) | 125 (≈ 26.7 µg/mL) | 125 (≈ 26.7 µg/mL)
CN(C)C(=O)Oc1ccccc1C(=O)Nc1ccccc1 | 1000 (≈ 284 µg/mL) | 1000 (≈ 284 µg/mL) | 1000 (≈ 284 µg/mL) | 1000 (≈ 284 µg/mL) | 1000 (≈ 284 µg/mL) | 1000 (≈ 284 µg/mL) | 1000 (≈ 284 µg/mL) | 10 | 5990 | 6 |  | 6 | 1000 (≈ 284 µg/mL) | 1000 (≈ 284 µg/mL) | 1000 (≈ 284 µg/mL)
CN(C(=O)Oc1ccc(Cl)cc1C(=O)Nc1ccc(F)cc1)c1ccccc1 | 250 (≈ 99.7 µg/mL) | 62.5 (≈ 24.9 µg/mL) | 125 (≈ 49.9 µg/mL) | 125 (≈ 49.9 µg/mL) | 62.5 (≈ 24.9 µg/mL) | 125 (≈ 49.9 µg/mL) | 125 (≈ 49.9 µg/mL) | 14 | 512 | <=8.2 |  | 8.2 | 32 (≈ 12.8 µg/mL) | 62.5 (≈ 24.9 µg/mL) | 250 (≈ 99.7 µg/mL)
O=C(Nc1ccc(C(F)(F)F)cc1)c1cc(Cl)ccc1OC(=O)N(c1ccccc1)c1ccccc1 | 250 (≈ 128 µg/mL) | 125 (≈ 63.9 µg/mL) | 125 (≈ 63.9 µg/mL) | 125 (≈ 63.9 µg/mL) | 125 (≈ 63.9 µg/mL) | 125 (≈ 63.9 µg/mL) | 125 (≈ 63.9 µg/mL) | 21 | > 100 |  |  |  | 125 (≈ 63.9 µg/mL) | 125 (≈ 63.9 µg/mL) | 250 (≈ 128 µg/mL)
